We go through seven compounds from ChEMBL document CHEMBL1123420, “Synthesis and toxicity toward nigrostriatal dopamine neurons of 1-methyl-4-phenyl-1,2,3,6-tetrahydropyridine (MPTP) analogues” (1986).

Holding throughout (format): functional
Assay [1] concerns Mus musculus. In words: Dopamine content in mice striata was evaluated after 1 day of administration of compound. The essentials: (§1)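 Male Swiss mice (25–40 g) dosed ip, 0.072 mmol/kg on days 1 and 2, then 0.142 mmol/kg on days 3–12. Drugs were given as 0.14 M solutions in normal saline and stored at 5 °C; saline-injected controls. Mice killed 1 day after the last injection. Striata weighed, homogenized, Sephadex-separated, then DA, DOPAC and HVA measured by HPLC-EC in μg/g tissue as mean ± error.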

The test system of assay [2] is Mus musculus. In words: Dopamine content in mice striata was evaluated after 9 days of administration of compound. The essentials:
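Ip regimen in male Swiss mice (25–40 g): 0.072 mmol/kg on days 1–2, then 0.142 mmol/kg on days 3–12, from 0.14 M saline solutions; saline controls; n=5 per group. Animals killed 9 days after the final injection. Striatal DA measured by HPLC-EC after homogenization and Sephadex cleanup, reported in μg/g tissue.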

Assay [3] relates to Mus musculus. Briefly: HVA content in mice striata was evaluated after 1 day of administration of compound. The essentials: as §1
In assay [4] the test system is Mus musculus. Briefly: DOPAC content in mice striata was evaluated after 1 day of administration of compound. The essentials:
as §1

As to `CC1=C(c2ccccc2)CC(C)N(C)C1.O=C(O)/C=C/C(=O)O` (stereo not drawn), the Content in the assay with Mus musculus [1] was 15.22 ug (g of tissue)-1; in the assay with Mus musculus [2], 14.49 ug (g of tissue)-1; with Mus musculus [3], 1.27 ug (g of tissue)-1; in the assay with Mus musculus [4] it was 1.18 ug (g of tissue)-1.
As to `CN(C)C/C=C/c1ccccc1.Cl`, the Content is recorded as 13.6 ug (g of tissue)-1 with Mus musculus [1], 14.56 ug (g of tissue)-1 with Mus musculus [2], 1.11 ug (g of tissue)-1 in the assay on Mus musculus [3] and 1.37 ug (g of tissue)-1 with Mus musculus [4].
The like results for `CN1CC=C(c2ccccc2)CC1.Cl` were, in that order, 3.16 ug (g of tissue)-1, 4.34 ug (g of tissue)-1, 0.61 ug (g of tissue)-1 and 0.31 ug (g of tissue)-1.
For `CC1CN(C)C(C)C=C1c1ccccc1.Cl` (stereo not drawn), in that order: 14.42 ug (g of tissue)-1, 14.65 ug (g of tissue)-1, 1.39 ug (g of tissue)-1 and 1.36 ug (g of tissue)-1.
For the compound `CC1CN(C)CC=C1c1ccccc1.Cl` (stereo not drawn), the Content in the assay with Mus musculus [1] was 13.21 ug (g of tissue)-1; with Mus musculus [2], 13.35 ug (g of tissue)-1; in the assay with Mus musculus [3] it was 1.14 ug (g of tissue)-1; with Mus musculus [4], 1.11 ug (g of tissue)-1.
For `CC1=C(c2ccccc2)CCN(C)C1.Cl`, in that order: 13.68 ug (g of tissue)-1, 13.85 ug (g of tissue)-1, 1.26 ug (g of tissue)-1 and 1.22 ug (g of tissue)-1.
For `CN1CC=C(c2ccccc2)C(C)(C)C1.Cl`, in that order: 17.28 ug (g of tissue)-1, 17.28 ug (g of tissue)-1, 1.39 ug (g of tissue)-1 and 1.31 ug (g of tissue)-1.
